These results are taken from ChEMBL document CHEMBL1129618, “(+/-)-3-[4'-(N,N-dimethylamino)cinnamyl]benzazepine analogs: novel dopamine D1 receptor antagonists” (J Med Chem, 1996).

Assay [1] deals with T1, D(1A) dopamine receptor (Rattus norvegicus, UniProt P18901). Description: Dopamine receptor D1 antagonistic activity as ability to block dopamine-stimulated adenylate cyclase in rat caudate. The class given is functional.
The target in a further assay is D(2) dopamine receptor (Rattus norvegicus, UniProt P61169). Description: Affinity for Dopamine receptor D2 binding measured by sulpiride […] to rat striatal membrane. Also noted: species or system Striatum. The essentials: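 Competition binding against [³H]sulpiride at D2 sites in rat striatal (caudate putamen) membranes. Ki values are means ± SEM of at least three determinations, each run in triplicate.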

In assay [2] the target is T1, D(1A) dopamine receptor. Description: Affinity for Dopamine receptor D1 binding measured by competition against [3H]-SCH- 23390 to rat striatal membrane. Also noted: species or system Striatum. The essentials: (§1)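 Competition binding against [³H]SCH 23390 at D1 sites in rat striatal (caudate putamen) membranes. Ki values are means ± SEM of at least three determinations, each run in triplicate.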

In assay [3] the target is T1, D(1A) dopamine receptor. The assay is described as follows: Affinity for dopamine receptor D1 binding measured by competition against [3H]-SCH- 23390 to rat striatal membrane. Also noted: species or system Striatum. A digest of the protocol:
as §1

Chain of D(2) dopamine receptor (P61169 whole entry): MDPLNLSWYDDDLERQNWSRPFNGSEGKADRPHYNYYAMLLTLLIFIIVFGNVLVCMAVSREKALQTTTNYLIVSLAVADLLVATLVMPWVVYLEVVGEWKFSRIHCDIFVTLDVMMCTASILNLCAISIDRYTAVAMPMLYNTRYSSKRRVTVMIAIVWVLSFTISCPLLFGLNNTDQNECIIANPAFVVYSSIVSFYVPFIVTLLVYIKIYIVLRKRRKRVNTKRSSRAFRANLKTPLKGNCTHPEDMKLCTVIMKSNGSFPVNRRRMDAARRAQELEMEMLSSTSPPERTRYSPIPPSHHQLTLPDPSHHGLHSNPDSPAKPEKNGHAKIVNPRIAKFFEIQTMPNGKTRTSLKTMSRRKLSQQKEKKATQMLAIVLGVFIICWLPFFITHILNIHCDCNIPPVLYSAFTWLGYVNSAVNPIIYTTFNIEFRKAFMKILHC
T1 sequence (P18901 whole entry): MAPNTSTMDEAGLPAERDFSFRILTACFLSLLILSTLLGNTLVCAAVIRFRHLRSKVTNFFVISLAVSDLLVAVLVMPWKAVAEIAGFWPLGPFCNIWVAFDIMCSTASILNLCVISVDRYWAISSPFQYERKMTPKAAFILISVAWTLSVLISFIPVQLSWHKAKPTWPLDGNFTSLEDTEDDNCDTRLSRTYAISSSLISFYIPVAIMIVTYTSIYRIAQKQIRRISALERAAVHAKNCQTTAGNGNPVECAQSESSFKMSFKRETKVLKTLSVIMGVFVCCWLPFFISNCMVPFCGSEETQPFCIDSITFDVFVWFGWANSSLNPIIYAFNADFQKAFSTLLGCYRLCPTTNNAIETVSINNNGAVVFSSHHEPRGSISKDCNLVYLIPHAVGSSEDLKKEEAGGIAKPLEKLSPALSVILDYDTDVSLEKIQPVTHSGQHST

In general, Ki refers to a measure of affinity in units of concentration, obtained from inhibition or displacement. As to `CN(C)CCCCCCN1CCc2cc(Cl)c(O)cc2C(c2ccccc2)C1` (stereo unspecified), the results for the Ki at D(1A) dopamine receptor [1] and on D(2) dopamine receptor (read-out: Ki) were 21 nM and 4130 nM, respectively.

With `COc1cc2c(cc1Br)CCN(C/C=C/c1ccc(N(C)C)cc1)CC2c1ccccc1` (stereo unspecified), on D(2) dopamine receptor (read-out: Ki), the Ki came out at 2000 nM.

For the compound `CN(C)c1ccc(/C=C/CN2CCc3cc(Cl)c(O)cc3C(c3ccccc3)C2)cc1` (stereo unspecified), the Ki at D(1A) dopamine receptor [1] was 18.4 nM; on D(2) dopamine receptor (read-out: Ki), 345 nM.

Consider `CN(C)CCCCN1CCc2cc(Cl)c(O)cc2C(c2ccccc2)C1` (stereo unspecified), for which, on D(2) dopamine receptor (read-out: Ki), the Ki came out at 3450 nM.

With `CN(C)c1ccc(CCN2CCc3cc(Cl)c(O)cc3C(c3ccccc3)C2)cc1` (stereo unspecified), on D(1A) dopamine receptor [2], the affinity, expressed as Ki, was 88.4 nM.

Consider `CN(C)c1ccc(/C=C/CN2CCc3cc(Br)c(O)cc3C(c3ccccc3)C2)cc1` (stereo unspecified), for which the Ki is 120 nM on D(1A) dopamine receptor [3] and 858 nM at D(2) dopamine receptor (read-out: Ki).

Turning to `Oc1cc2c(cc1Br)CCN(C/C=C/c1ccccc1)CC2c1ccccc1` (stereo unspecified), the inhibitory constant (Ki) at D(1A) dopamine receptor [3] was 209 nM; at D(2) dopamine receptor, “Insoluble”.
